In ChEMBL document CHEMBL1142883, “New polyamine-sensitive inhibitors of the NMDA receptor: syntheses and pharmacological evaluation” (Eur J Med Chem, 2007):

How the values were obtained:
Glutamate NMDA receptor [1] = experiment: Displacement of [3H]MK-801 from NMDA receptor in rat brain in presence of 100 uM spermine; type: tissue-based
Summary of the method: (§1)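 [³H]MK-801 at 5 nM is bound to rat brain membranes, with the co-agonists glutamic acid and glycine added. Incubation lasts 2 h, close to equilibrium. Nonspecific binding is binding to closed channels: no glutamate or glycine, with D-APV and 5,7-DCKA added. The standard buffer is 50 mM Tris, switched to 10 mM Tris for buffer-sensitive inhibition. Replicate counts are given per value.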

Glutamate NMDA receptor [2] = experiment: Displacement of [3H]MK-801 from rat brain NMDA receptor; summary of the method: as §1
Glutamate NMDA receptor [3] = experiment: Displacement of [3H]MK801 from rat brain NMDA receptor in presence of 30 uM spermine; summary of the method: as §1
Glutamate NMDA receptor [4] = experiment: Stimulation of [3H]MK-801 binding to rat brain NMDA receptor; summary of the method: as §1

Row | Structure (SMILES) | spermine attenuation ratio (Glutamate NMDA receptor [1]) | IC50 (Glutamate NMDA receptor [2]) [µM] | spermine attenuation ratio (Glutamate NMDA receptor [3]) | EC50 (Glutamate NMDA receptor [4]) [µM]
1 | Cc1cc(CCCCCCCCN)sc1CCCCN | 4.07 | 1.08 | – | –
2 | CN(C)CCCCCCCCc1ccc(CC2CCNCC2)s1 | 7.67 | 15.2 | – | –
3 | NCCCCC#CCCCCCCCCN | 5.38 | 6.73 | – | –
4 | NCCCCc1ccc(CCNC(=O)CNC(=O)CN)s1 | – | 111 | 5.48 | –
5 | NCCCCCCCCCCCCCCN | 6.94 | 5.28 | – | –
6 | NCCCCc1ccc(CCNCCNCCN)s1 | – | 282 | – | 1.9
7 | NCCCCc1ccc(CCCCNC(=O)CCN)s1 | – | 1.19 | 51.4 | –
8 | Cc1cc(CCCCN)sc1CCCCCCCCN | 3.9 | 1.62 | – | –
9 | N=C(N)NCCCCCCc1ccc(CCNC(=N)N)s1 | – | 1.04 | 23.4 | –
10 | NCCCCCCCCc1ccc(CC2CCNCC2)s1 | 9.07 | 0.63 | – | –
11 | CNCCCCCCCCc1ccc(CC2CCNCC2)s1 | 8.58 | 2.48 | – | –
12 | NCCCCc1ccc(CCOCCOCCN)s1 | – | 4.2 | 16.8 | –
13 | NCCCCCCCCc1ccc(CCCCN)s1 | 8.84 | 0.54 | 15.1 | –
14 | NCCCCCCCCc1ccc(Cc2ccccc2CN)s1 | 2.96 | 1.13 | – | –
15 | NCCCCc1ccc(Cc2ccc(CCCCN)s2)s1 | – | 1.76 | 16.8 | –
16 | N=C(N)NCCCCCCCCc1ccc(CCCCNC(=N)N)s1 | – | 0.77 | 3.95 | –
17 | NCCCCCCCCc1ccc(CCCCN)cc1 | 7.95 | 0.87 | – | –

Now from value to molecule:

Row | spermine attenuation ratio (Glutamate NMDA receptor [1]) | IC50 (Glutamate NMDA receptor [2]) [µM] | spermine attenuation ratio (Glutamate NMDA receptor [3]) | EC50 (Glutamate NMDA receptor [4]) [µM] | Structure (SMILES)
18 | 2.79 | 358 | – | – | CN(C)CCCCCCCCc1ccc(CCCCN(C)C)s1
19 | – | 13.4 | 1.71 | – | NCCCCc1ccc(CCCCN(Cc2ccccc2)C(=O)C[C@@H](N)Cc2ccccc2)s1
20 | – | 6.81 | 15 | – | NCCCCc1ccc(CCCCNC(=O)CC(N)c2ccccc2)s1 (stereo unspecified)
21 | 2.67 | 3.23 | – | – | CCc1cc(CCCCN)sc1CCCCCCCCN
22 | – | 53 | 75 | – | NCCCCCCCCNC(=O)CCN
23 | 2.98 | 114 | – | – | CCCNCCCCCCCCc1ccc(CCCCNCCC)s1
24 | 6.57 | 13.3 | – | – | C=CCNCCCCCCCCc1ccc(CCCCNCC=C)s1
25 | – | 5.47 | 9.57 | – | NCCCCCCCCc1ccc(CCCN)s1
26 | 7.7 | 5.3 | – | – | CNCCCCCCCCc1ccc(CCCCNC)s1
27 | – | 2.21 | 65.4 | – | CC(N)CC(=O)NCCCCc1ccc(CCCCN)s1 (stereo unspecified)
28 | – | 9.62 | 1.66 | – | NCCCCc1ccc(CCCCN(CC[C@@H](N)Cc2ccccc2)Cc2ccccc2)s1
29 | 0.98 | 8.67 | – | – | c1ccc(CNCCCCCCCCc2ccc(CCCCNCc3ccccc3)s2)cc1
30 | – | 11.7 | 10.1 | – | NCCCCc1ccc(CCCCNC(=O)C(CN)c2ccccc2)s1 (stereo unspecified)
31 | – | 7.05 | 34.6 | – | NCCCCCCCCCCCCN
32 | – | 5.2 | 29 | – | NCCCCc1ccc(CCCCNCCCN)s1
33 | – | 24.7 | 10.3 | – | CC(CN)C(=O)NCCCCc1ccc(CCCCN)s1 (stereo unspecified)
34 | – | 0.31 | 6.29 | – | N=C(N)NCCCCCCCCc1ccc(CCCNC(=N)N)s1
35 | – | 0.74 | 7.47 | – | N=C(N)NCCCCCCCc1ccc(CCCNC(=N)N)s1
